What was measured:
[1] = tested on: Hs-578T; test: Growth inhibition of human Hs 578T cells assessed as cell growth at 10^-8 M incubated for 48 hrs by sulforhodamine B assay relative to control; type: functional; conditions: read-out: Activity
[2] = tested on: Malme-3M; test: Growth inhibition of human MALME-3M cells assessed as cell growth at 10^-5 M incubated for 48 hrs by sulforhodamine B assay relative to control; type: functional; conditions: read-out: Activity
[3] = tested on: MDA-MB-435; test: Growth inhibition of human MDA-MB-435 cells assessed as cell growth at 10^-6 M incubated for 48 hrs by sulforhodamine B assay relative to control; type: functional; conditions: MDA-MB-435, 48 h, read-out: Activity
[4] = tested on: HCT-116; test: Growth inhibition of human HCT116 cells assessed as cell growth at 10^-6 M incubated for 48 hrs by sulforhodamine B assay relative to control; type: functional; conditions: HCT-116, 48 h, read-out: Activity
[5] = tested on: SN12C; test: Growth inhibition of human SN12C cells assessed as cell growth at 10^-6 M incubated for 48 hrs by sulforhodamine B assay relative to control; type: functional; conditions: read-out: Activity
[6] = tested on: NCI-H23; test: Growth inhibition of human NCI-H23 cells assessed as cell growth at 10^-6 M incubated for 48 hrs by sulforhodamine B assay relative to control; type: functional; conditions: NCI-H23, 48 h, read-out: Activity
[7] = tested on: 786-0; test: Growth inhibition of human 786-0 cells assessed as cell growth at 10^-7 M incubated for 48 hrs by sulforhodamine B assay relative to control; type: functional; conditions: 786-0, 48 h, read-out: Activity
[8] = tested on: LOX IMVI; test: Growth inhibition of human LOXIMVI cells assessed as cell growth at 10^-8 M incubated for 48 hrs by sulforhodamine B assay relative to control; type: functional; conditions: read-out: Activity
[9] = tested on: IGROV-1; test: Growth inhibition of human IGROV1 cells assessed as cell growth at 10^-7 M incubated for 48 hrs by sulforhodamine B assay relative to control; type: functional; conditions: IGROV-1, 48 h, read-out: Activity
[10] = tested on: HCC 2998; test: Growth inhibition of human HCC2998 cells assessed as cell growth at 10^-7 M incubated for 48 hrs by sulforhodamine B assay relative to control; type: functional; conditions: HCC 2998, 48 h, read-out: Activity
[11] = tested on: T47D; test: Cytotoxicity against human T47D cells after 48 hrs by SRB assay; type: functional; conditions: for GI50: read-out: pGI50 (converted); for CC50: read-out: pLC50 (the source's name) (converted)
[12] = tested on: RPMI-8226; test: Cytotoxicity against human RPMI8226 cells after 48 hrs by SRB assay; type: functional; conditions: RPMI-8226, 48 h; for CC50: read-out: LC50 (the source's name)
[13] = tested on: RPMI-8226; test: Growth inhibition of human RPMI8226 cells assessed as cell growth at 10^-8 M incubated for 48 hrs by sulforhodamine B assay relative to control; type: functional; conditions: RPMI-8226, 48 h, read-out: Activity
[14] = tested on: K562; test: Growth inhibition of human K562 cells assessed as cell growth at 10^-7 M incubated for 48 hrs by sulforhodamine B assay relative to control; type: functional; conditions: K562, 48 h, read-out: Activity
[15] = tested on: BT-549; test: Growth inhibition of human BT549 cells assessed as cell growth at 10^-7 M incubated for 48 hrs by sulforhodamine B assay relative to control; type: functional; conditions: BT-549, 48 h, read-out: Activity
[16] = tested on: KM12; test: Growth inhibition of human KM12 cells assessed as cell growth at 10^-4 M incubated for 48 hrs by sulforhodamine B assay relative to control; type: functional; conditions: KM12, 48 h, read-out: Activity
[17] = tested on: SF-268; test: Growth inhibition of human SF268 cells assessed as cell growth at 10^-8 M incubated for 48 hrs by sulforhodamine B assay relative to control; type: functional; conditions: SF-268, 48 h, read-out: Activity
[18] = tested on: 786-0; test: Cytotoxicity against human 786-0 cells after 48 hrs by SRB assay; type: functional; conditions: 786-0, 48 h; for LC50 (lethal concentration, 50% cell kill): read-out: pLC50 (converted)
[19] = tested on: HCT-116; test: Growth inhibition of human HCT116 cells assessed as cell growth at 10^-7 M incubated for 48 hrs by sulforhodamine B assay relative to control; type: functional; conditions: HCT-116, 48 h, read-out: Activity
[20] = tested on: OVCAR-5; test: Cytotoxicity against human OVCAR5 cells after 48 hrs by SRB assay; type: functional; conditions: OVCAR-5, 48 h
[21] = tested on: ACHN; test: Growth inhibition of human ACHN cells assessed as cell growth at 10^-6 M incubated for 48 hrs by sulforhodamine B assay relative to control; type: functional; conditions: read-out: Activity
[22] = tested on: SR; test: Cytotoxicity against human SR cells after 48 hrs by SRB assay; type: functional
[23] = tested on: HL-60(TB); test: Growth inhibition of human HL-60(TB) cells assessed as cell growth at 10^-6 M incubated for 48 hrs by sulforhodamine B assay relative to control; type: functional; conditions: HL-60, 48 h, read-out: Activity
[24] = tested on: OVCAR-8; test: Growth inhibition of human OVCAR8 cells assessed as cell growth at 10^-7 M incubated for 48 hrs by sulforhodamine B assay relative to control; type: functional; conditions: OVCAR-8, 48 h, read-out: Activity
[25] = tested on: HT-29; test: Growth inhibition of human HT-29 cells assessed as cell growth at 10^-4 M incubated for 48 hrs by sulforhodamine B assay relative to control; type: functional; conditions: HT-29, 48 h, read-out: Activity
[26] = tested on: SF-268; test: Growth inhibition of human SF268 cells assessed as cell growth at 10^-5 M incubated for 48 hrs by sulforhodamine B assay relative to control; type: functional; conditions: SF-268, 48 h, read-out: Activity
[27] = tested on: HL-60(TB); test: Growth inhibition of human HL-60(TB) cells assessed as cell growth at 10^-8 M incubated for 48 hrs by sulforhodamine B assay relative to control; type: functional; conditions: HL-60, 48 h, read-out: Activity
[28] = tested on: SF-295; test: Cytotoxicity against human SF295 cells after 48 hrs by SRB assay; type: functional; conditions: SF-295, 48 h
[29] = tested on: U-251; test: Growth inhibition of human U251 cells assessed as cell growth at 10^-4 M incubated for 48 hrs by sulforhodamine B assay relative to control; type: functional; conditions: U-251, 48 h, read-out: Activity
[30] = tested on: Malme-3M; test: Cytotoxicity against human MALME-3M cells after 48 hrs by SRB assay; type: functional
[31] = tested on: HT-29; test: Growth inhibition of human HT-29 cells assessed as cell growth at 10^-8 M incubated for 48 hrs by sulforhodamine B assay relative to control; type: functional; conditions: HT-29, 48 h, read-out: Activity
[32] = tested on: HUVEC; test: Antiproliferative activity against HUVEC cells after 4 days by Coulter counter method; type: cell-based; conditions: Homo sapiens, 96 h
Method in brief: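 Primary HUVEC, primary HMVEC-d and the HMEC-1 line seeded at 20,000 cells/well in gelatin-coated plates in EC growth medium (EGM2). After overnight incubation, 5-fold compound dilutions added. Cells proliferated four days with compound, then trypsinized and counted by Coulter counter to derive IC₅₀.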

[33] = read-out: pLC50 (the source's name) (converted)
[34] = read-out: LC50 (the source's name)

## C#C[C@@]1(O)[C@@H](CO)O[C@@H](n2ccc3c(N)ncnc32)[C@@H]1O
[1]
  growth at 0.01 µM: 97%
[2]
  growth at 10 µM: -25%
[3]
  growth at 1 µM: 73%
[4]
  growth at 1 µM: 38%
[5]
  growth at 1 µM: 45%
[6]
  growth at 1 µM: 57%
[7]
  growth at 0.1 µM: 92%
[8]
  growth at 0.01 µM: 98%
[9]
  growth at 0.1 µM: 100%
[10]
  growth at 0.1 µM: 93%
[11]; read-out: TGI
  TGI: 2.14 µM
[11]
  GI50: 0.447 µM
  CC50: 7.59 µM
[11]; read-out: pTGI (converted)
  TGI: 2.14 µM
[12]
  CC50: > 100 µM
[12]; read-out: TGI
  TGI: > 100 µM
[12]; read-out: pGI50 (converted)
  GI50: 0.776 µM
[12]; read-out: pTGI (converted)
  TGI: > 100 µM
[13]
  growth at 0.01 µM: 103%
[14]
  growth at 0.1 µM: 93%
[15]
  growth at 0.1 µM: 102%
[16]
  growth at 100 µM: -52%
[17]
  growth at 0.01 µM: 99%
[18]; read-out: TGI
  TGI: 6.15 µM
[18]; read-out: pGI50 (converted)
  GI50: 1.62 µM
[18]
  LC50 (lethal concentration, 50% cell kill): 25.7 µM
[18]; read-out: pTGI (converted)
  TGI: 6.17 µM
[19]
  growth at 0.1 µM: 92%
[20]; read-out: TGI
  TGI: 8.54 µM
[20]; read-out: pGI50 (converted)
  GI50: 3.09 µM
[20]; [33]
  CC50: > 100 µM
[20]; read-out: pTGI (converted)
  TGI: 8.51 µM
[21]
  growth at 1 µM: 33%
[22]; read-out: TGI
  TGI: > 100 µM
[22]; read-out: pGI50 (converted)
  GI50: 0.813 µM
[22]; [33]
  CC50: > 100 µM
[22]; read-out: pTGI
  TGI: > 100 µM
[23]
  growth at 1 µM: 68%
[24]
  growth at 0.1 µM: 106%
[25]
  growth at 100 µM: -17%
[26]
  growth at 10 µM: 5%
[27]
  growth at 0.01 µM: 97%
[28]; read-out: TGI
  TGI: 5.33 µM
[28]; read-out: pGI50 (converted)
  GI50: 1.74 µM
[28]; [33]
  CC50: > 100 µM
[28]; read-out: pTGI (converted)
  TGI: 5.37 µM
[29]
  growth at 100 µM: -30%
[30]; read-out: GI50
  GI50: 1.68 µM
[30]; read-out: TGI
  TGI: 5.55 µM
[30]; read-out: pGI50 (converted)
  GI50: 1.66 µM
[30]; [33]
  CC50: 30.9 µM
[30]; read-out: pTGI (converted)
  TGI: 5.5 µM
[31]
  growth at 0.01 µM: 99%

## C#C[C@@]1(O)[C@@H](CO)O[C@@H](n2cc(I)c3c(N)ncnc32)[C@@H]1O
[1]
  growth at 0.01 µM: 78 to 87%
[3]
  growth at 1 µM: 34 to 46%
[4]
  growth at 1 µM: 5 to 6%
[5]
  growth at 1 µM: 16 to 25%
[6]
  growth at 1 µM: 28 to 33%
[7]
  growth at 0.1 µM: 72 to 79%
[8]
  growth at 0.01 µM: 85 to 93%
[9]
  growth at 0.1 µM: 5 to 13%
[10]
  growth at 0.1 µM: 70 to 75%
[11]; read-out: TGI
  TGI: 0.051 to 0.315 µM
[11]
  GI50: < 0.01 µM
  CC50: > 100 µM
[12]; read-out: GI50
  GI50: 0.275 to 0.428 µM
[12]
  CC50: 91.5 to 100 µM
[12]; read-out: TGI
  TGI: 4.57 to 6.65 µM
[13]
  growth at 0.01 µM: 95 to 96%
[14]
  growth at 0.1 µM: 35 to 41%
[15]
  growth at 0.1 µM: 61 to 76%
[16]
  growth at 100 µM: 3 to 9%
[17]
  growth at 0.01 µM: 92%
[18]; read-out: GI50
  GI50: 0.236 to 0.334 µM
[18]; read-out: TGI
  TGI: 3.24 µM
[18]
  LC50 (lethal concentration, 50% cell kill): > 100 µM
[18]; read-out: pTGI (converted)
  TGI: 3.24 µM
[19]
  growth at 0.1 µM: 22 to 34%
[20]; read-out: GI50
  GI50: 0.515 to 1.69 µM
[20]; [34]
  CC50: > 100 µM
[20]; read-out: TGI
  TGI: > 100 µM
[20]; read-out: pTGI (converted)
  TGI: > 100 µM
[21]
  growth at 1 µM: 28%
[32]
  IC50: 0.0099 µM
[22]; read-out: GI50
  GI50: 0.182 to 0.378 µM
[22]; [34]
  CC50: > 100 µM
[22]; read-out: TGI
  TGI: 8.15 to 100 µM
[23]
  growth at 1 µM: -38%
[24]
  growth at 0.1 µM: 32 to 35%
[26]
  growth at 10 µM: 7%
[27]
  growth at 0.01 µM: 83%
[28]; read-out: GI50
  GI50: 0.251 to 0.432 µM
[28]; [34]
  CC50: > 100 µM
[28]; read-out: TGI
  TGI: 3.77 µM
[28]; read-out: pTGI (converted)
  TGI: 3.8 µM
[30]; read-out: GI50
  GI50: 0.525 to 1.3 µM
[30]; [34]
  CC50: > 100 µM
[30]; read-out: TGI
  TGI: 2.76 to 4.16 µM
[31]
  growth at 0.01 µM: 56 to 73%

Source: ChEMBL document CHEMBL4270599, “Synthesis of a 3'-C-ethynyl-β-d-ribofuranose purine nucleoside library: Discovery of C7-deazapurine analogs as potent antiproliferative nucleosides” (Eur J Med Chem, 2018)
